# The source made the active and inactive calls. The calls are words filed in the database; no cut-off is given here.
# Assays:
# [1] = tested on: Human immunodeficiency virus 2; test: Antiviral activity against HIV2 ROD infected in human CEM cells assessed as reduction of virus-induced cytopathogenicity after 4 to 5 days by trypan blue dye exclusion method; type: functional, organism-based; conditions: Human immunodeficiency virus 2, ISOLATE ROD, CCRF-CEM
# [2] = tested on: Human immunodeficiency virus 2; test: Antiviral activity against HIV2 ROD infected in human TK-deficient CEM cells assessed as reduction of virus-induced cytopathogenicity after 4 to 5 days by trypan blue dye exclusion method; type: functional, organism-based; conditions: Human immunodeficiency virus 2, ISOLATE ROD, CCRF-CEM
# [3] = tested on: Human immunodeficiency virus 1; test: Antiviral activity against HIV1 3B infected in human CEM cells assessed as reduction of virus-induced cytopathogenicity after 4 to 5 days by trypan blue dye exclusion method; type: functional, organism-based; conditions: Human immunodeficiency virus 1, 3B, CCRF-CEM
# [4] = tested on: CCRF-CEM; test: (§1) Cytotoxicity against human CEM cells after 72 hrs by coulter counter analysis; type: cell-based; conditions: 72 h; for CC50: human, ccrf-cem; for IC50: Homo sapiens, CCRF-CEM
# Summary of the method: (§2)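 Tumour cells, (5–7.5) × 10⁴ per well, were grown with graded compound amounts at 37 °C in humidified CO₂. Growth time was 48 h for L1210, 72 h for CEM and 96 h for HeLa. Cells were then counted with a Coulter counter. IC50 was the concentration reducing cell proliferation by 50%.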
# [5] = tested on: Human immunodeficiency virus 1; test: Antiviral activity against HIV1 NL4.3 infected in human MT4 cells assessed as reduction of virus-induced cytopathogenicity after 4 to 5 days by trypan blue dye exclusion method; type: functional, organism-based; conditions: Human immunodeficiency virus 1, NL4.3, MT4
# Summary of the method: (§3)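 MT-4 cells (~3 × 10⁵ cells/mL) were infected with 100 CCID50/mL of HIV and cultured with compound dilutions for 4–5 days at 37 °C in humidified CO₂. Viable cells were counted by trypan blue dye exclusion. EC50 was the concentration giving 50% inhibition of the HIV-induced cytopathic effect.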
# [6] = tested on: HeLa; test: Cytotoxicity against human HeLa cells after 96 hrs by coulter counter analysis; type: cell-based; summary of the method: as §2
# [7] = tested on: Human immunodeficiency virus 2; test: Antiviral activity against HIV2 ROD infected in human MT4 cells assessed as reduction of virus-induced cytopathogenicity after 4 to 5 days by trypan blue dye exclusion method; type: functional, organism-based; conditions: Human immunodeficiency virus 2, ISOLATE ROD; summary of the method: as §3
# [8] = tested on: L1210; test: Cytotoxicity against mouse L1210 cells after 48 hrs by coulter counter analysis; type: cell-based; conditions: L1210, 48 h; summary of the method: as §2
# [9] = tested on: MT4; test: Cytotoxicity against human MT4 cells after 4 to 5 days by trypan blue dye exclusion method; type: cell-based
# [10] = tested on: Human alphaherpesvirus 1; test: Antiviral activity against HSV1 infected in HEL cells at 100 uM; type: functional, organism-based
# [11] = tested on: Mammalian orthoreovirus 1; test: Antiviral activity against Reovirus-1 infected in African green monkey Vero cells at 100 uM; type: functional, cell-based
# [12] = tested on: Vaccinia virus; test: Antiviral activity against Vaccinia virus infected in HEL cells at 100 uM; type: functional, organism-based; conditions: Orthopoxvirus vaccinia
# [13] = tested on: Influenza A virus; test: Antiviral activity against Influenza A virus H1N1 infected in MDCK cells at 100 uM; type: functional, organism-based
# [14] = tested on: Influenza A virus; test: Antiviral activity against Influenza A virus H3N2 infected in MDCK cells at 100 uM; type: functional, organism-based
# [15] = tested on: Human orthopneumovirus; test: Antiviral activity against Respiratory syncytial virus infected in human HeLa cells at 100 uM; type: functional, organism-based
# [16] = tested on: Human respirovirus 3; test: Antiviral activity against Parainfluenza virus 3 infected in African green monkey Vero cells at 100 uM; type: functional, organism-based
# [17] = tested on: Sindbis virus; test: Antiviral activity against Sindbis virus infected in African green monkey Vero cells at 100 uM; type: functional, organism-based
# [18] = target: Human immunodeficiency virus type 1 reverse transcriptase (Human immunodeficiency virus 1) (UniProt Q72547); test: Activity at HIV reverse transcriptase
# [19] = tested on: Vesicular stomatitis virus; test: Antiviral activity against Vesicular stomatitis virus infected in human HeLa cells at 100 uM; type: functional, organism-based
# [20] = tested on: Human alphaherpesvirus 2; test: Antiviral activity against HSV2 infected in HEL cells at 100 uM; type: functional, organism-based
# [21] = tested on: Felid alphaherpesvirus 1; test: Antiviral activity against Feline herpesvirus infected in CRFK cells at 100 uM; type: functional, organism-based
# [22] = tested on: Punta Toro virus; test: Antiviral activity against Punta Toro virus infected in African green monkey Vero cells at 100 uM; type: functional, organism-based
# [23] = tested on: Feline coronavirus; test: Antiviral activity against Feline coronavirus infected in CRFK cells at 100 uM; type: functional, organism-based
# [24] = tested on: Coxsackievirus; test: Antiviral activity against Coxsackievirus B4 infected in human HeLa cells at 100 uM; type: functional, organism-based
# [25] = Prodrug activation assessed as carboxypeptidase Y (unknown origin)-mediated drug metabolism after 13 hrs by 31P-NMR analysis; type: ADME, Homo sapiens
# Summary of the method: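 The substrate was dissolved in acetone-d6 and mixed with Trizma buffer (pH 7.6) for the carboxypeptidase Y incubation.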
# [26] = as §1; type: cell-based, CCRF-CEM; conditions: human, CEM cells (CCRF-CEM); summary of the method: as §2
smiles,measurement,setting,value
COC(=O)[C@H](C)NP(=O)(Oc1ccccc1)OC1C[C@H](CO)[C@@H](O)C1 (mixture of isomers),EC50,[1],> 250 µM
same,EC50,[2],250 µM
same,EC50,[3],> 250 µM
same,CC50,[4],> 250 µM
C[C@H](NP(=O)(Oc1ccccc1)OC1C[C@H](CO)[C@@H](O)C1)C(=O)OC(C)(C)C (mixture of isomers),EC50,[1],> 250 µM
same,EC50,[2],250 µM
same,EC50,[3],> 250 µM
same,CC50,[4],> 250 µM
CCCCCOC(=O)[C@H](C)NP(=O)(Oc1ccccc1)O[C@@H]1CC[C@H](O)[C@H]1CO (some centres not stated),EC50,[5],> 250 µM
same,IC50,[6],166 µM
same,EC50,[7],145 µM
same,IC50,[8],116 µM
same,CC50,[9],> 250 µM
same,IC50,[4],106 µM
OC[C@H]1[C@H](O)CC[C@@H]1O,EC50,[5],6.7 µM
same,Activity,[10],inactive
same,EC50,[1],12 µM
same,IC50,[6],175 µM
same,EC50,[7],7.5 µM
same,Activity,[11],inactive
same,Activity,[12],inactive
same,Activity,[13],inactive
same,Activity,[14],inactive
same,Activity,[15],inactive
same,Activity,[16],inactive
same,Activity,[17],inactive
same,IC50,[8],55 µM
same,Activity,[18],inactive
same,EC50,[3],3.8 µM
same,Activity,[19],inactive
same,CC50,[9],90 µM
same,Activity,[20],inactive
same,Activity,[21],inactive
same,IC50,[4],≥ 250 µM
same,CC50,[4],> 250 µM
same,Activity,[22],inactive
same,Activity,[23],inactive
same,Activity,[24],inactive
C[C@H](NP(=O)(Oc1cccc2ccccc12)OC1C[C@H](CO)[C@@H](O)C1)C(=O)OC1CCCCC1 (mixture of isomers),Stability,[25],Stable
same,EC50,[1],> 50 µM
same,EC50,[2],50 µM
same,EC50,[3],> 50 µM
same,CC50,[4],> 250 µM
COC(=O)[C@@H](NP(=O)(Oc1ccccc1)OC1C[C@H](CO)[C@@H](O)C1)C(C)C (mixture of isomers),EC50,[1],> 250 µM
same,EC50,[2],250 µM
same,EC50,[3],> 250 µM
same,CC50,[4],> 250 µM
O=C(OCc1ccccc1)OC[C@H]1[C@H](O)CC[C@@H]1OC(=O)OCc1ccccc1,EC50,[1],5.4 µM
same,Activity,[18],inactive
same,EC50,[3],2.1 µM
same,CC50 at 72 h,[26],94 µM
C[C@H](NP(=O)(Oc1ccccc1)OC1C[C@H](CO)[C@@H](O)C1)C(=O)OC1CCCCC1 (mixture of isomers),EC50,[1],> 250 µM
same,EC50,[2],250 µM
same,EC50,[3],> 250 µM
same,CC50,[4],> 250 µM
C[C@H](NP(=O)(Oc1cccc2ccccc12)O[C@@H]1CC[C@H](O)[C@H]1CO)C(=O)OCC(C)(C)C (some centres not stated),EC50,[5],> 50 µM
same,IC50,[6],94 µM
same,EC50,[7],> 50 µM
same,IC50,[8],70 µM
same,CC50,[9],112 µM
same,IC50,[4],64 µM
O=C(OCc1ccccc1)OC[C@H]1CC(O)C[C@@H]1OC(=O)OCc1ccccc1 (some centres not stated),EC50,[1],> 50 µM
same,EC50,[3],> 50 µM
same,CC50 at 72 h,[26],110 µM
OC[C@H]1CC(O)C[C@@H]1O (some centres not stated),EC50,[1],> 250 µM
same,EC50,[3],> 250 µM
same,CC50,[4],> 250 µM
